In ChEMBL document CHEMBL2440084, “Design and bio-evaluation of indole derivatives as potent Kv1.5 inhibitors” (Bioorg Med Chem, 2013):

Columns and labels:
[1] = molecular target: T1, Potassium voltage-gated channel subfamily A member 5 (Homo sapiens, UniProt P22460); assay: Inhibition of human Kv1.5 channel expressed in HEK293 cells by whole cell patch clamp technique; type: cell-based
Summary of the method: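 HEK 293 cells stably expressing hKv1.5 were grown at 37 °C with 10% FBS and 0.2 mg/mL geneticin, trypsinized and used the same day. Whole-cell I_Kur was evoked by 500-ms steps to +60 mV from -80 mV at 0.1 Hz, at 25 °C. Compound was applied ≥5 min after current stabilized. IC50 came from cell-by-cell Hill fits, ≥3 cells per concentration, mean ± SD, n = 3.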

[2] = species on record: Homo sapiens; assay: Selectivity ratio of IC50 for human ERG channel to IC50 for human Kv1.5 channel
[3] = molecular target: Voltage-gated inwardly rectifying potassium channel KCNH2 (Homo sapiens, UniProt Q12809); assay: Inhibition of human ERG channel expressed in CHO cells by whole cell patch clamp technique; type: cell-based
Voltage-gated inwardly rectifying potassium channel KCNH2, sequence (Q12809 whole entry): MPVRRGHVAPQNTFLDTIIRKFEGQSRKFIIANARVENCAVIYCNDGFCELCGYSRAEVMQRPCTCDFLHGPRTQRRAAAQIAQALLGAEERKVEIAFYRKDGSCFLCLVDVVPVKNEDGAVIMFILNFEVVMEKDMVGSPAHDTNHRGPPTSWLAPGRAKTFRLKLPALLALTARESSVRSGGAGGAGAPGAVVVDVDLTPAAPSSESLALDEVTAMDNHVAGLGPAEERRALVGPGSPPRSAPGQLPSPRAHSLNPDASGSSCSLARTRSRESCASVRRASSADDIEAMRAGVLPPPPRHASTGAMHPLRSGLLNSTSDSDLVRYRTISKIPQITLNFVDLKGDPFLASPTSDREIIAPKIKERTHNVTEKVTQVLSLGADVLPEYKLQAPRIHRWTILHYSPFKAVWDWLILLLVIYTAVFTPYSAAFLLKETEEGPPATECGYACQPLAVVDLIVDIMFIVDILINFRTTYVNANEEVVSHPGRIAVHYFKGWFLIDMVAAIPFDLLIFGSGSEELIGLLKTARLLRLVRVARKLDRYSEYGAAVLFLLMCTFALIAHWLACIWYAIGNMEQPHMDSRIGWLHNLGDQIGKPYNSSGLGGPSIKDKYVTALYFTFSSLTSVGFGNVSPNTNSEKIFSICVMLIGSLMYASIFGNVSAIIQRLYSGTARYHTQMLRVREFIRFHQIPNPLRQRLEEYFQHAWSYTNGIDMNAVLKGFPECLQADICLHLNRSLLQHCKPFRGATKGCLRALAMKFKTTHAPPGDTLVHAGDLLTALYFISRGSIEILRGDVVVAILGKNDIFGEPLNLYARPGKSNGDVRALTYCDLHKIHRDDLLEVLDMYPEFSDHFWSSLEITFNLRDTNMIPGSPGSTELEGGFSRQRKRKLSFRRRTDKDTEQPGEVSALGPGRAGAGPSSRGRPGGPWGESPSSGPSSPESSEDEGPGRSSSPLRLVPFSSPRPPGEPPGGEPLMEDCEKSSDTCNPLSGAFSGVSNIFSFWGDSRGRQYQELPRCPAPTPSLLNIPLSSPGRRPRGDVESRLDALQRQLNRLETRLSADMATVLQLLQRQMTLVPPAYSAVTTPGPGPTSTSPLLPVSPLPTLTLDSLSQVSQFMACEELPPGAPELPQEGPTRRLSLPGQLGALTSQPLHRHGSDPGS

[4] = test system: HEK293; assay: Selectivity ratio of IC50 for sodium channel in guinea pig ventricular myocytes to IC50 for human Kv1.5 channel expressed in HEK293 cells; type: cell-based
[5] = Inhibition of sodium channel in guinea pig ventricular myocytes by whole cell patch clamp technique; type: cell-based; settings: Cavia porcellus, Ventricular myocyte
Summary of the method: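 Whole-cell I_Na was recorded in enzymatically isolated ventricular myocytes, using only quiescent, rod-shaped, striated cells, at 25 °C. Holding potential was -90 mV, with 30-ms pulses from -80 to +40 mV in 10-mV increments at 0.5 Hz. Compound was applied ≥5 min after current stabilized. IC50 came from cell-by-cell Hill fits, ≥3 cells per concentration, mean ± SD.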

[6] = molecular target: T1, Potassium voltage-gated channel subfamily A member 5; assay: Inhibition of human Kv1.5 channel expressed in HEK293 cells at 10 uM by whole cell patch clamp technique; type: cell-based
[7] = species on record: Rattus norvegicus; assay: Prolongation of atrial effective refractory period in left atrium of Sprague-Dawley rat heart after 10 mins; type: functional, tissue-based; settings: Cardiac atrium
Summary of the method: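 Male SD rats (230 ± 30 g) were anesthetized with i.p. chloral hydrate. Left atrium and right ventricle were isolated into Krebs-Henseleit solution at pH 7.4, gassed with 95% O2/5% CO2. Compound was added cumulatively at 0.1, 1.0, 10 and 50 μmol/L, with 10 min equilibration each. ERP was recorded before and after compound. Values are mean ± SEM, n = 3, compared by Student's t test.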

[8] = Effect on ventricular effective refractory period in right ventricle of Sprague-Dawley rat heart at 0.1 to 50 umol/L after 10 mins

T1 sequence (P22460 whole entry): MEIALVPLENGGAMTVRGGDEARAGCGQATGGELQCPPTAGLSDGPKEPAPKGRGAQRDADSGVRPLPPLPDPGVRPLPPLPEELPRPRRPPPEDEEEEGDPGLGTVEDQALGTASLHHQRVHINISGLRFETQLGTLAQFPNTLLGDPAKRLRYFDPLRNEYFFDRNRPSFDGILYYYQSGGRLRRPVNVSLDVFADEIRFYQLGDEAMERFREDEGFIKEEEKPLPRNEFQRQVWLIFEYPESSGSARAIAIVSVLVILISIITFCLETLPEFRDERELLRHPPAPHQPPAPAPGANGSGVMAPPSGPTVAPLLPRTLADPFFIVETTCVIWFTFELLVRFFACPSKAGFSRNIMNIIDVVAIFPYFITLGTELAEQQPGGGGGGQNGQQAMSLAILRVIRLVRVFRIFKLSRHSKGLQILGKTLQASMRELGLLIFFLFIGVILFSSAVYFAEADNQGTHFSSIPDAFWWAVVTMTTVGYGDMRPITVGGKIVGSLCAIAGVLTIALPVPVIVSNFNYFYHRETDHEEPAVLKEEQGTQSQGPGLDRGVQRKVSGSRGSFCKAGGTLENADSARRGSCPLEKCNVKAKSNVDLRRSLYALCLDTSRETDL

Row | Compound | IC50 [1] [µM] | inhibition [1] | also measured
1 | COC(=O)C(Cc1c[nH]c2ccccc12)NS(=O)(=O)c1ccc(OC)cc1 (stereo not drawn) | 5.45 | Dose-dependent effect | –
2 | Cc1ccc(S(=O)(=O)N/N=C/c2cn(CC(=O)Nc3ccc(OC(F)(F)F)cc3)c3ccccc23)cc1 | 1.52 | Dose-dependent effect | –
3 | CCCCOc1ccc(S(=O)(=O)NCCc2cn(CC(=O)Nc3ccc(Cl)cc3)c3ccccc23)cc1 | 185 | Dose-dependent effect | –
4 | COC(=O)C(Cc1c[nH]c2ccccc12)NS(=O)(=O)c1ccc(OCC(C)C)cc1 (stereo not drawn) | 3.56 | Dose-dependent effect | –
5 | COC(=O)C(Cc1c[nH]c2ccccc12)NS(=O)(=O)c1ccc(OC2CCCC2)cc1 (stereo not drawn) | 2.38 | Dose-dependent effect | –
6 | Cc1ccc(S(=O)(=O)N/N=C/c2cn(CC(=O)Nc3ccc(Cl)cc3)c3ccccc23)cc1 | 1.9 | Dose-dependent effect | –
7 | COc1ccc(NC(=O)Cn2cc(/C=N/NS(=O)(=O)c3ccc(C)cc3)c3ccccc32)cc1 | 16.9 | Dose-dependent effect | –
8 | COc1ccc(NC(=O)Cn2cc(CCNS(=O)(=O)c3ccc(OC)cc3)c3ccccc32)cc1 | 1.72 | Dose-dependent effect | Ratio IC50 [2]: 5.95; IC50 [3]: 10.2 µM
9 | COc1ccc(S(=O)(=O)NCCc2cn(CC(=O)Nc3ccc(Cl)cc3)c3ccccc23)cc1 | 3.14 | Dose-dependent effect | –
10 | CCCCOc1ccc(S(=O)(=O)NCCc2cn(CC(=O)Nc3ccc(OC)cc3)c3ccccc23)cc1 | 6.21 | Dose-dependent effect | –
11 | Cc1ccc(S(=O)(=O)N/N=C/c2cn(CC(=O)Nc3ccc(C)c(C)c3)c3ccccc23)cc1 | 11.2 | Dose-dependent effect | –
12 | CCCCOc1ccc(S(=O)(=O)NC(Cc2ccccc2)C(=O)OC)cc1 (stereo not drawn) | 110 | Dose-dependent effect | –
13 | Cc1ccc(S(=O)(=O)N/N=C/c2cn(CC(=O)Nc3ccccc3)c3ccccc23)cc1 | 0.81 | Dose-dependent effect | Ratio IC50 [4]: 96.3; IC50 [5]: 78 µM; Ratio IC50 [2]: 53.9; IC50 [3]: 43.6 µM
14 | CCCCOc1ccc(S(=O)(=O)NC(Cc2c[nH]c3ccccc23)C(=O)O)cc1 (stereo not drawn) | 65.4 | Dose-dependent effect | –
15 | COC(=O)C(Cc1c[nH]c2ccccc12)NS(=O)(=O)c1ccc(OC(C)C)cc1 (stereo not drawn) | 3.93 | Dose-dependent effect | –
16 | CCCCOc1ccc(S(=O)(=O)NC(Cc2c[nH]c3ccccc23)C(=O)OC)cc1 (stereo not drawn) | 8.37 | Dose-dependent effect | inhibition [6]: 52%
17 | COC(=O)C(Cc1c[nH]c2ccccc12)NS(=O)(=O)c1ccc(F)cc1 (stereo not drawn) | 6.45 | Dose-dependent effect | –
18 | Cc1ccc(S(=O)(=O)NCCc2cn(CC(=O)Nc3ccc(Cl)cc3)c3ccccc23)cc1 | 12.9 | Dose-dependent effect | –
19 | COC(=O)C(Cc1c[nH]c2ccccc12)NS(=O)(=O)c1ccc(Br)cc1 (stereo not drawn) | 2.25 | Dose-dependent effect | –
20 | Cc1ccc(S(=O)(=O)N/N=C/c2cn(CC(=O)Nc3ccccc3Cl)c3ccccc23)cc1 | 0.74 | Dose-dependent effect | Ratio IC50 [2]: 25.2; IC50 [3]: 18.7 µM
21 | Cc1ccc(S(=O)(=O)N/N=C/c2cn(CC(=O)Nc3ccc(C)cc3C)c3ccccc23)cc1 | 24 | Dose-dependent effect | –
22 | COc1ccc2c(c1)c(/C=N/NS(=O)(=O)c1ccc(C)cc1)cn2CC(=O)Nc1ccc(F)cc1F | 2.18 | Dose-dependent effect | –
23 | COc1ccc2c(c1)c(/C=N/NS(=O)(=O)c1ccc(C)cc1)cn2CC(=O)Nc1ccccc1 | 3.73 | Dose-dependent effect | –
24 | CCCCOc1ccc(S(=O)(=O)NCCc2c[nH]c3ccccc23)cc1 | 9.95 | Dose-dependent effect | Ratio IC50 [2]: 0.32; IC50 [3]: 3.18 µM
25 | Cc1ccc(S(=O)(=O)N/N=C/c2cn(CC(=O)Nc3cc(C)ccc3C)c3ccccc23)cc1 | 1.77 | Dose-dependent effect | –
26 | CCC(=O)Oc1ccc(NC(=O)Cn2cc(/C=N/NS(=O)(=O)c3ccc(C)cc3)c3ccccc32)cc1 | 2.14 | Dose-dependent effect | –
27 | Cc1ccc(S(=O)(=O)N/N=C/c2cn(CC(=O)Nc3ccc(F)cc3F)c3ccccc23)cc1 | 0.25 | Dose-dependent effect | Activity [7]: Dose-dependent effect; Ratio IC50 [4]: 459; IC50 [5]: 115 µM; Ratio IC50 [2]: 172; IC50 [3]: 43 µM; Activity [8]: Non-toxic
28 | COC(=O)C(Cc1c[nH]c2ccccc12)NS(=O)(=O)c1ccc(C)cc1 (stereo not drawn) | 4.72 | Dose-dependent effect | –
29 | COc1ccc2c(c1)c(/C=N/NS(=O)(=O)c1ccc(C)cc1)cn2CC(=O)Nc1ccc(Cl)cc1 | 0.51 | Dose-dependent effect | Activity [7]: Dose-dependent effect; Ratio IC50 [4]: 103; IC50 [5]: 52.6 µM; Ratio IC50 [2]: 820; IC50 [3]: 418 µM; Activity [8]: Non-toxic
30 | COc1ccc(NC(=O)Cn2cc(CCNS(=O)(=O)c3ccc(C)cc3)c3ccccc32)cc1 | 38.7 | Dose-dependent effect | –
